Data taken from the RNAGym collection of RNA variant scans (doi:10.1126/science.aae0568).
Variants at the floor of the assay were thinned out.

B1: tRNA (parent)
chain: GUUCCGUUGGCGUAAUGGUAACGCGUCUCCCUCCUAAGGAGAAGACUGCGGGUUCGAGUCCCGUACGGAACG

Variants of: B1
Assay: yeast fitness relative to wild type (ratio to wild type); higher = fitter; tRNA-Arg(CCU), competitive growth, 37 C, YPD
How it was run: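 Genotype frequency changes were the basis for Darwinian fitness relative to wild type. The frequencies came from 100-nucleotide paired-end sequencing of gene amplicons from the start population and each end population of pooled yeast strains with tRNA-Arg(CCU) gene variants at the native locus. Competition ran in YPD at 37°C for 24 hours in six replicates, genotypes needed ≥ 100 starting reads, and estimates < 0.5 were set to 0.5.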
In the case of GUUCCGUUGGCGUAAUGGUAACGCGUUUCCCUCCUAAGGAGAAGACUGCGGGUUCAAGUCCCGUACGGAACG, the yeast fitness is reported as 0.998. For GUUCCGUUGGCGUAAUGGUAACGCGUUUCCCUCCUAAGGAGAAGACUGCGAGUUCGAGUCCCGAACGGGACG, the yeast fitness was ≤ 0.5. In the case of GUUCCGUUGGCGUAAUGGUAACGCGUUUCCCUCCUAAGGACAAGACUGCGGGUUCGAGUCGCGUACGGAACG, the yeast fitness is reported as ≤ 0.5. With GUUCCGUUGGCGUAAUGGUAACGCGUUUCCCUCCAAAGGAGAAGACUGCGGGUUCGAGUCCCGUACGGAACG the yeast fitness was 0.771. In the case of GUUCCGUUGGCGUAAUGGUAACGCGUUCCCCUCCUAAGGAGAAGCCUGCGGGUUCGAGUCCCGUACGGAACG, the yeast fitness is reported as 0.773. With GUUCCGUUGGCGUAAUGGUAACGCGUUUCCCUCCUAAGGAGAAGACUAUGGGUUCGAGUCCCGUACAGAACG the yeast fitness was 0.674. In the case of GUUCCGUUGGCGUAAUGGUAACGCGUCACCCUCCUAAGGAGAAGACUGCGGGUUCGAGUCCCGUACGGCACG, the yeast fitness is reported as 0.88. With GUUCCGUUGGCGUAAUGGUAACGCGUUUCCCUCCUAAGGAGAAGACUAUGGGUUCGAGUCCCGUACGGAACG the yeast fitness was 1.01. With GUUCCGUUGGCGUAAUGGUAACGCGUUUCCCUCCCAAGGAGAAGACUGCGGGUUCGAGUCCCGUACGGUACG the yeast fitness was 0.802. GUUCCGUUGGCGUAAUGGUAACGCGUUGCCCUCCUAAGGCGAAGAAUGUGGGUUCGAGUCCCGUACGGAUCG gave a yeast fitness of 0.695. For GUUCCGUUGGCGUAAUGGUAACGCGUUUCCCUCCUAAGGAGAAGACUGCGGGUUCGACUCCCGUACGGAUCG, the yeast fitness was 0.876. GUUCCGUUGGCGUAAUGGUAACGCGUCACCCUCCUAAGGAGAGGACUGCGGGUUCGAGUCCCGUACGCAACG gave a yeast fitness of 0.642. With GUUCCGUUGGCGUAAUGGUAACGCGUCACCCUCCUAAGGCGAAGAGUGCGGGUUCGAGUCCCGUACGGAACG the yeast fitness was ≤ 0.5. In the case of GUUCCGUUGGCGUAAUGGUAACGCGUUUCCCUCCAAAGGAGAAGACUGCGGGUUCGAGCCCCGUACGGAACG, the yeast fitness is reported as ≤ 0.5. In the case of GUUCCGUUGGCGUAAUGGUAACGCGUUACCCACUUCAGGAGAAGACUGCGGGUUAGAGUCCCGUCCGGACCG, the yeast fitness is reported as ≤ 0.5. In the case of GUUCCGUUGGCGUAAUGGUAACGCGUUUCCCUCCGAAGGAGAAGACUGCGGGUUCGCGUCCCGUCCGGAUCG, the yeast fitness is reported as ≤ 0.5. GUUCCGUUGGCGUAAUGGUAACGCGUUUCCCUCCCAAGGAGACGACUGCGGGUUCGAGUCCCGUACGGUACG gave a yeast fitness of 0.62. With GUUCCGUUGGCGUAAUGGUAACGCGUUUCCCACCUAAGGAGAAGACUGCGGGUUCGAGUCCCGUAUCGAACG the yeast fitness was 0.598. For GUUCCGUUGGCGUAAUGGUAACGCGUUUCCCCCCUAAGGAGAAGACUGCGGGUUCGAGUCCCGUACGGAACG, the yeast fitness was 0.844. For GUUCCGUUGGCGUAAUGGUAACGCGUUGCCCUCCUAAGGCGAAGACUGCGGGUUCGAGUCCCGUACGGCACG, the yeast fitness was 0.607. For GUUCCGUUGGCGUAAUGGUAACGCGUCACCCUCCUAAGGAGAUGACUGCGGGUUCGAGUCCCGUUCGGAACG, the yeast fitness was ≤ 0.5. For GUUCCGUUGGCGUAAUGGUAACGCGUUUCCCUCCUAAGGAGAAGACUGCGCGUUAGAGUACCGUACGGAACG, the yeast fitness was ≤ 0.5. GUUCCGUUGGCGUAAUGGUAACGCGUUUCCCUCCUAAGGAGAAGACUCCGGGUUCGAGUCCCGUACGGAACG gave a yeast fitness of 0.958. Variant GUUCCGUUGGCGUAAUGGUAACGCGUUACCCACUUCAGGAGAAGACUGCGGGUUCGAGUCCCGUACGGAACG has a yeast fitness of 0.554. For GUUCCGUUGGCGUAAUGGUAACGCGUUUCCCCCCUAAGGAGAAGACUGCGGGUUCGAGUCCGGUACGGAACG, the yeast fitness was ≤ 0.5. GUUCCGUUGGCGUAAUGGUAACGCGUCACCCUCCUAAGGAGAAGACUGCGGGUUCGAGUCCCGUACGGAGCG showed a yeast fitness of 0.904. For GUUCCGUUGGCGUAAUGGUAACGCGUCACCCUCCUAAGGAGGAGACUGCGGGUUAGAGUCCCGUAAGGAACG, the yeast fitness was ≤ 0.5. In the case of GUUCCGUUGGCGUAAUGGUAACGCGUCACCCUCCUAUGGAGAAGACUGCGGGUUCGAGUCCCGUACGGCACG, the yeast fitness is reported as ≤ 0.5. With GUUCCGUUGGCGUAAUGGUAACGCGUUUCCCCCCUAAGGAGAAGACUGCGGGUUCGAGUCCCGUUCGGACCG the yeast fitness was ≤ 0.5. In the case of GUUCCGUUGGCGUAAUGGUAACGCGUCACCCUCCUAAGGAGAAGACUGCGGGUUCGAGUCCCGUGCGGAACG, the yeast fitness is reported as 0.791. GUUCCGUUGGCGUAAUGGUAACGCGUCACCCUCCUAAGGAGAAGACUGCGGGUUCGAGUCCCGUUCGGAACG showed a yeast fitness of 0.642. In the case of GUUCCGUUGGCGUAAUGGUAACGCGUUUCCCUCCUAAGGAGAAGACUGCGGGUGUGAGUCCCGUACGGAACG, the yeast fitness is reported as ≤ 0.5. GUUCCGUUGGCGUAAUGGUAACGCGUUUCCCUCCUAAGGAGAAGACUGCGGGUUCGAGGCCCGUACGGAACG showed a yeast fitness of 0.823. GUUCCGUUGGCGUAAUGGUAACGCGUCACCCUCCUAAGGAGGAGACUGCGGGUUCGAGUCCCGUACGGAACG gave a yeast fitness of 0.667. GUUCCGUUGGCGUAAUGGUAACGCGUUACCCUCCUAGGGAGAAGACUGCGGGUUCGCCUCCCGUACGGAACG gave a yeast fitness of 1. In the case of GUUCCGUUGGCGUAAUGGUAACGCGUCACCCUCCUAAGGUGAAGACUGCGGGUUCGAGUCCCGUACGGAACG, the yeast fitness is reported as 0.984. With GUUCCGUUGGCGUAAUGGUAACGCGUCACCCUCCUAGGGGGAAGACUGCGGGUUCGAGUCCCGUACGGAACG the yeast fitness was ≤ 0.5. GUUCCGUUGGCGUAAUGGUAACGCGUUACCCACUUCAGGAGAAGACUGCGGGUUAGAGUCCCGUACGGAACG gave a yeast fitness of 0.543.
